Results as given in ChEMBL document CHEMBL1154183, “Structure-based optimization of potent and selective inhibitors of the tyrosine kinase erythropoietin producing human hepatocellular carcinoma receptor B4 (EphB4)” (J Med Chem, 2009).
Blank lines part the entries; values can stand above or below the molecule they belong to.

Experiments:
[1] = target: Tyrosine-protein kinase FRK (Homo sapiens) (UniProt P42685); assay: Binding affinity to FRK assessed as percentage of kinase remaining bound to the bead at 1 uM by T7 phage display based binding assay
Method in brief: (§1)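 Competition binding assay run by a contract lab. Each kinase was expressed as a fusion to T7 phage, full-length for small kinases and catalytic domain for large ones. Phage were mixed with an immobilized known kinase inhibitor on streptavidin magnetic beads and with test compound at a single 1 μM. Kinase/phage still bound to the beads was quantified by qPCR and expressed as % of DMSO control.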

[2] = target: ALK tyrosine kinase receptor (Homo sapiens) (UniProt Q9UM73); assay: Binding affinity to ALK assessed as percentage of kinase remaining bound to the bead at 1 uM by T7 phage display based binding assay; method in brief: as §1
[3] = target: Serine/threonine-protein kinase Sgk1 (Homo sapiens) (UniProt O00141); assay: Inhibition of SGK1 assessed as remaining enzyme activity at 1 uM relative to DMSO
[4] = target: Serine/threonine-protein kinase STK11 (Homo sapiens) (UniProt Q15831); assay: Inhibition of LKB1 assessed as remaining enzyme activity at 1 uM relative to DMSO
Method in brief: (§2)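 Dundee kinase panel, radiometric: [γ-33P]ATP (800 cpm/pmol) at 5, 20 or 50 μM, at or below each kinase's ATP Km; 10 mM magnesium acetate; robotic, room temperature, 30 min. Reactions started with MgATP, stopped with orthophosphoric acid, spotted onto P81 filters. Inhibitor tested at a single concentration; mean % activity of duplicates relative to DMSO control.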

[5] = target: Insulin-like growth factor 1 receptor (Homo sapiens) (UniProt P08069); assay: Inhibition of IGF-1R assessed as remaining enzyme activity at 1 uM relative to DMSO; method in brief: as §2
[6] = target: Mitogen-activated protein kinase 11 (Homo sapiens) (UniProt Q15759); assay: Inhibition of p38beta assessed as remaining enzyme activity at 1 uM relative to DMSO
[7] = target: Homeodomain-interacting protein kinase 2 (Homo sapiens) (UniProt Q9H2X6); assay: Inhibition of HIPK2 assessed as remaining enzyme activity at 1 uM relative to DMSO; method in brief: as §2
[8] = target: Ephrin type-B receptor 2 (Homo sapiens, UniProt P29323); assay: Inhibition of EphB2 by [gamma33-P]ATP based assay
Method in brief: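 Radiometric [γ-33P]ATP kinase assay against Eph kinases, following a protocol similar to the Mg-acetate/MgATP filter-binding method.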

[9] = target: Ribosomal protein S6 kinase alpha-5 (Homo sapiens) (UniProt O75582); assay: Inhibition of MSK1 assessed as remaining enzyme activity at 1 uM relative to DMSO
Method in brief: (§3)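 Radiometric kinase assay run robotically at room temperature for 30 min, linear in time and enzyme. Conditions: 10 mM magnesium acetate, [γ-33P]ATP (800 cpm/pmol) at 5, 20 or 50 μM per kinase, at or below its ATP Km. Started with MgATP and stopped with orthophosphoric acid, then spotted on P81 filters. Reported as mean % activity of duplicates versus DMSO controls.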

[10] = target: Glycogen synthase kinase-3 beta (Homo sapiens) (UniProt P49841); assay: Inhibition of GSK3-beta assessed as remaining enzyme activity at 1 uM relative to DMSO; method in brief: as §2
[11] = target: Misshapen-like kinase 1 (Homo sapiens) (UniProt Q8N4C8); assay: Inhibition of MINK1 assessed as remaining enzyme activity at 1 uM relative to DMSO
Method in brief: (§4)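 Radiometric kinase assay run robotically at room temperature for 30 min. Contained 10 mM magnesium acetate and [γ-33P]ATP (800 cpm/pmol) at 5, 20 or 50 μM, chosen per kinase to be at or below its ATP Km. Reactions were started with MgATP, stopped with orthophosphoric acid and spotted onto P81 filters. Result is mean % activity of duplicates at one inhibitor concentration versus DMSO control.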

[12] = target: Inhibitor of nuclear factor kappa-B kinase subunit epsilon (Homo sapiens) (UniProt Q14164); assay: Inhibition of IKKepsilon assessed as remaining enzyme activity at 1 uM relative to DMSO; method in brief: as §2
[13] = target: Mitogen-activated protein kinase 3 (Homo sapiens) (UniProt P27361); assay: Inhibition of ERK1 assessed as remaining enzyme activity at 1 uM relative to DMSO; method in brief: as §3
[14] = target: Mitogen-activated protein kinase 13 (Homo sapiens) (UniProt O15264); assay: Inhibition of p38delta assessed as remaining enzyme activity at 1 uM relative to DMSO
[15] = target: Receptor tyrosine-protein kinase erbB-2 (Homo sapiens) (UniProt P04626); assay: Binding affinity to ERBB2 assessed as percentage of kinase remaining bound to the bead at 1 uM by T7 phage display based binding assay; method in brief: as §1
[16] = target: Bone morphogenetic protein receptor type-1B (Homo sapiens) (UniProt O00238); assay: Binding affinity to BMPR1B assessed as percentage of kinase remaining bound to the bead at 1 uM by T7 phage display based binding assay; method in brief: as §1
[17] = target: Discoidin domain-containing receptor 2 (Homo sapiens) (UniProt Q16832); assay: Binding affinity to DDR2 assessed as percentage of kinase remaining bound to the bead at 1 uM by T7 phage display based binding assay; method in brief: as §1
[18] = target: Proto-oncogene tyrosine-protein kinase Src (Homo sapiens) (UniProt P12931); assay: Inhibition of Src assessed as remaining enzyme activity at 3 uM relative to DMSO
[19] = target: Serine/threonine-protein kinase Nek2 (Homo sapiens) (UniProt P51955); assay: Inhibition of NEK2alpha assessed as remaining enzyme activity at 3 uM relative to DMSO; method in brief: as §4
[20] = target: Dual specificity protein kinase TTK (Homo sapiens) (UniProt P33981); assay: Inhibition of TTK assessed as remaining enzyme activity at 3 uM relative to DMSO
[21] = target: Serine/threonine-protein kinase 26 (Homo sapiens) (UniProt Q9P289); assay: Inhibition of MST4 assessed as remaining enzyme activity at 3 uM relative to DMSO; method in brief: as §4
[22] = target: Serine/threonine-protein kinase PAK 4 (Homo sapiens) (UniProt O96013); assay: Inhibition of PAK4 assessed as remaining enzyme activity at 3 uM relative to DMSO; method in brief: as §4
[23] = target: Ribosomal protein S6 kinase alpha-5 (Homo sapiens) (UniProt O75582); assay: Inhibition of MSK1 assessed as remaining enzyme activity at 3 uM relative to DMSO; method in brief: as §4
[24] = target: Protein kinase C zeta type (Homo sapiens) (UniProt Q05513); assay: Inhibition of PKCzeta assessed as remaining enzyme activity at 3 uM relative to DMSO
[25] = target: Serine/threonine-protein kinase Sgk1 (Homo sapiens) (UniProt O00141); assay: Inhibition of SGK1 assessed as remaining enzyme activity at 3 uM relative to DMSO
[26] = target: MAP kinase-activated protein kinase 5 (Homo sapiens) (UniProt Q8IW41); assay: Inhibition of PRAK assessed as remaining enzyme activity at 3 uM relative to DMSO
[27] = target: Serine/threonine-protein kinase pim-3 (Homo sapiens) (UniProt Q86V86); assay: Inhibition of PIM3 assessed as remaining enzyme activity at 3 uM relative to DMSO; method in brief: as §4
[28] = target: Inhibitor of nuclear factor kappa-B kinase subunit beta (Homo sapiens) (UniProt O14920); assay: Inhibition of IKK-beta assessed as remaining enzyme activity at 3 uM relative to DMSO; method in brief: as §2
[29] = target: Serine/threonine-protein kinase D1 (Homo sapiens) (UniProt Q15139); assay: Inhibition of PKD1 assessed as remaining enzyme activity at 3 uM relative to DMSO

Chain of Ribosomal protein S6 kinase alpha-5 (Homo sapiens) (O75582 whole entry, looked up): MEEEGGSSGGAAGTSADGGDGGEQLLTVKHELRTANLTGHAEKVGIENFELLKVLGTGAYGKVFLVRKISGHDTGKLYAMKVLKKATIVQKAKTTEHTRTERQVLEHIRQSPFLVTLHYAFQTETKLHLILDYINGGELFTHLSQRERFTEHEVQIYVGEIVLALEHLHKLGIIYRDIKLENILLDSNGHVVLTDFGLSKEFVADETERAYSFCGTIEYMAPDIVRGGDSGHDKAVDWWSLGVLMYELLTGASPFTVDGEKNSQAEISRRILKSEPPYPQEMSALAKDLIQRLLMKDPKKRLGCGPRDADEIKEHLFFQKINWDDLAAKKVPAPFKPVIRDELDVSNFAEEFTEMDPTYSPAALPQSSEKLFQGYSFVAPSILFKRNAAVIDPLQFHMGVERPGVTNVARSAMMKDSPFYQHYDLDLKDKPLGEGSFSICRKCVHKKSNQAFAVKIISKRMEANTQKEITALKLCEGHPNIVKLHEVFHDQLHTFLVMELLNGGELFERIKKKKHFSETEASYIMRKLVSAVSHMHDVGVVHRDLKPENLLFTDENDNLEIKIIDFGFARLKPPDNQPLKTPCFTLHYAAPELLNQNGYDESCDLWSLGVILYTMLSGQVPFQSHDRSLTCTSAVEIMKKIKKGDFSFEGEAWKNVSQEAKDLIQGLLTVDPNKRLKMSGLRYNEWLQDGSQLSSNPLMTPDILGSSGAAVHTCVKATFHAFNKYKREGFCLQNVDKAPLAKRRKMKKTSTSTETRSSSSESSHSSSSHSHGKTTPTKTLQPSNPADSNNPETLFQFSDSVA
Chain of Serine/threonine-protein kinase Sgk1 (Homo sapiens) (O00141 whole entry): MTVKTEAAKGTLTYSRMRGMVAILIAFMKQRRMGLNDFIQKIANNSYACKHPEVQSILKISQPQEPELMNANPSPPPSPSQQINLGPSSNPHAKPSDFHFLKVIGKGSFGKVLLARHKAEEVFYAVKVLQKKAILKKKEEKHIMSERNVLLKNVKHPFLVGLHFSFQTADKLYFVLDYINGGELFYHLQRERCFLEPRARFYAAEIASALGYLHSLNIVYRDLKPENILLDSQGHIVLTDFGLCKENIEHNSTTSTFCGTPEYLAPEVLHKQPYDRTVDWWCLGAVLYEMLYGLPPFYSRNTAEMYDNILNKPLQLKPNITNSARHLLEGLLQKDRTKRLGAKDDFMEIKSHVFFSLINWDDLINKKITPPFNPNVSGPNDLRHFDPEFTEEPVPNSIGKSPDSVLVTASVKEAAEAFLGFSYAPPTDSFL
Chain of Proto-oncogene tyrosine-protein kinase Src (Homo sapiens) (P12931 2-536 limits assumed): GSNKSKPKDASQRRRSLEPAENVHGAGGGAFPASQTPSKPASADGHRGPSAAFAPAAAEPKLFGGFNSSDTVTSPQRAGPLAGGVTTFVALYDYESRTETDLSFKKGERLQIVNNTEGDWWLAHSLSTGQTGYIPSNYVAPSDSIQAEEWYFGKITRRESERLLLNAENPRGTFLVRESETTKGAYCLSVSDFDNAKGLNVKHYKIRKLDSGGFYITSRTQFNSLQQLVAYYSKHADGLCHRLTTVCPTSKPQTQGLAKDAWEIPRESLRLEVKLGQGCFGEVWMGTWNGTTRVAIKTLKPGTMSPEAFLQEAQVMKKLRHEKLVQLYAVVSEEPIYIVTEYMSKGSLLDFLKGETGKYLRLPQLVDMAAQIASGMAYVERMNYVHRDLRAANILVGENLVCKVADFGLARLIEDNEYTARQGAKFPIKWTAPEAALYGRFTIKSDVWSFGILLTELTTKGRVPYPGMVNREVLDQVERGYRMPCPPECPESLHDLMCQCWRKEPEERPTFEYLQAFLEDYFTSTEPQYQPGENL
Chain of Misshapen-like kinase 1 (Homo sapiens) (Q8N4C8 whole entry, looked up): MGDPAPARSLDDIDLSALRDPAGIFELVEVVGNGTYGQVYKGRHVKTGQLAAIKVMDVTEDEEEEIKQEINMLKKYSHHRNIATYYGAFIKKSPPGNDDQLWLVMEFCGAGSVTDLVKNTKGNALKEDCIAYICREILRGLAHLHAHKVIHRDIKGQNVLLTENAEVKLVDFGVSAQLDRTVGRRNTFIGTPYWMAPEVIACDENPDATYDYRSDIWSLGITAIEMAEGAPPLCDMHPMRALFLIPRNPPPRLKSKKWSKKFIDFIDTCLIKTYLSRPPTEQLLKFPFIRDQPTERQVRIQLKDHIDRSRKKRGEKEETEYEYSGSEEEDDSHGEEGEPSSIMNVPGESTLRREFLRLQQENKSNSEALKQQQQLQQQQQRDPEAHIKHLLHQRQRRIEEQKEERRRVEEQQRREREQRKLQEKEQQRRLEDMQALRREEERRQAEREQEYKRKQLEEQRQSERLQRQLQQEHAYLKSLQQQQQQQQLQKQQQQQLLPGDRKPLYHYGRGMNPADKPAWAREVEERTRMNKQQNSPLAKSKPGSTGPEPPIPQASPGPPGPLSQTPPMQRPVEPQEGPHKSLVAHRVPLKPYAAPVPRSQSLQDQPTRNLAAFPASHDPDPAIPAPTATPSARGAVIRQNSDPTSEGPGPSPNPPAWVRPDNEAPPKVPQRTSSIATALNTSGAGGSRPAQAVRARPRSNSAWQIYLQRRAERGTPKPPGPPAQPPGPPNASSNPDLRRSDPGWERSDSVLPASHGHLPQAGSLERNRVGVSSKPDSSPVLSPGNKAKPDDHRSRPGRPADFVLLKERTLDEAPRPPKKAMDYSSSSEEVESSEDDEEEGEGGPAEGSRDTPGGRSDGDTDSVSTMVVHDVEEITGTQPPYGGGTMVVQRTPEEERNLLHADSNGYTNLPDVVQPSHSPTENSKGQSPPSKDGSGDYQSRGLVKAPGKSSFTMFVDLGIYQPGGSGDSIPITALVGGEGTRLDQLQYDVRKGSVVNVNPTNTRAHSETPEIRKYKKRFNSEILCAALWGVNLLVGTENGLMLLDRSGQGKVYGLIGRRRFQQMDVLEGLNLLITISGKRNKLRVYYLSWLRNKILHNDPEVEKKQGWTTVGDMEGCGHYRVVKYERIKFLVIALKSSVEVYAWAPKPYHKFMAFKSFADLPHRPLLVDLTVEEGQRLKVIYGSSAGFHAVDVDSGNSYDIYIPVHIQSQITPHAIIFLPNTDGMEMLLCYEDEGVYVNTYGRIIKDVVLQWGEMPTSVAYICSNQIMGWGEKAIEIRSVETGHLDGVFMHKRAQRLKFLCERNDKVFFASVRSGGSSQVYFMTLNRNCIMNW
Chain of Protein kinase C zeta type (Homo sapiens) (Q05513 whole entry): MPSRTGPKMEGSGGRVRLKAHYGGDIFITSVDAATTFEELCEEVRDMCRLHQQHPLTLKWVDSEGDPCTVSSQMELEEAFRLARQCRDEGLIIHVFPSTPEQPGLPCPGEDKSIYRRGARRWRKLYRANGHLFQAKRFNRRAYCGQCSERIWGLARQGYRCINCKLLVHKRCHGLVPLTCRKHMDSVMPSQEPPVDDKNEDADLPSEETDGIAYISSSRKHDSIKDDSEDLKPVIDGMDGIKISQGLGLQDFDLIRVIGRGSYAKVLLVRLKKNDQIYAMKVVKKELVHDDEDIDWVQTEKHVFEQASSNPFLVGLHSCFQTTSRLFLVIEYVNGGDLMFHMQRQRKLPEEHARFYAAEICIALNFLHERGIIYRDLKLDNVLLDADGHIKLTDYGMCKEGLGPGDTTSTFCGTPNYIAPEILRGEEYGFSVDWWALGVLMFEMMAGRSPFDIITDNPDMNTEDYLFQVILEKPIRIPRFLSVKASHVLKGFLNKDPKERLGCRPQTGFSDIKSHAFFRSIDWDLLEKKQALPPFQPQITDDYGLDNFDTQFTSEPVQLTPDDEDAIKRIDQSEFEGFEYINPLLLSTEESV
Chain of Serine/threonine-protein kinase Nek2 (Homo sapiens) (P51955 whole entry): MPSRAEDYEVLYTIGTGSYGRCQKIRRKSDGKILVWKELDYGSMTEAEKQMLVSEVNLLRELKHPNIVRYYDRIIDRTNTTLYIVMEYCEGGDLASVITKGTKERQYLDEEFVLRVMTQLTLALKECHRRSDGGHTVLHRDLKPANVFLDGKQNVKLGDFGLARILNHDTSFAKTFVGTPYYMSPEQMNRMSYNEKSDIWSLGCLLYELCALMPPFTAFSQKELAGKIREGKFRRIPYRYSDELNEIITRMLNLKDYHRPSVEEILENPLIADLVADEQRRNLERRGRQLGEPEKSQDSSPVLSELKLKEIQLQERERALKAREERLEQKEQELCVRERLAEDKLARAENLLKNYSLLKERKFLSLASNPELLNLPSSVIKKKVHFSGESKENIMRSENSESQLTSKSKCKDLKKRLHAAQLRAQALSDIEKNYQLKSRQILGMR
Chain of Dual specificity protein kinase TTK (Homo sapiens) (P33981 whole entry): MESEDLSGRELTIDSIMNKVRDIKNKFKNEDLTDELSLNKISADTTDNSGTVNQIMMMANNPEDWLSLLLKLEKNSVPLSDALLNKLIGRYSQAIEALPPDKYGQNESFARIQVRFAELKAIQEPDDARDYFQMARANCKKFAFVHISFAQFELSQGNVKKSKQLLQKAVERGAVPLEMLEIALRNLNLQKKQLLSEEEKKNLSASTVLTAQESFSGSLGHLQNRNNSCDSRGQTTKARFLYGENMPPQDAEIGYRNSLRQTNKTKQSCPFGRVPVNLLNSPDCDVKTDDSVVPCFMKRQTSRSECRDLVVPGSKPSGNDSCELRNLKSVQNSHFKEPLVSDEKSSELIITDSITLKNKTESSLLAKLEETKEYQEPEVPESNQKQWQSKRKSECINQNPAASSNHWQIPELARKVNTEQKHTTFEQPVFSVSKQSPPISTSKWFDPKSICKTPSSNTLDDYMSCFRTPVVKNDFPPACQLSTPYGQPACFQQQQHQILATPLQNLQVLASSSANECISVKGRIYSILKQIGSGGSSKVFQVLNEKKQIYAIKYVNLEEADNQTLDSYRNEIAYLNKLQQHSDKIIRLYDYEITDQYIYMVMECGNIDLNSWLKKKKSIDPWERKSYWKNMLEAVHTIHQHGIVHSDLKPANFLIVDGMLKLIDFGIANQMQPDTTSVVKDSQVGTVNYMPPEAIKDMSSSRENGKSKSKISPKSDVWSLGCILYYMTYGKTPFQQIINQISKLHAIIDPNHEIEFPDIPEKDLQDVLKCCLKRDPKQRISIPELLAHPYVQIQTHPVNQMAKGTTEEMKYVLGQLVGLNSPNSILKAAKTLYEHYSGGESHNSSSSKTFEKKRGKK

- Activity [1]: 0.3%
- Activity [2]: 99%
- Activity [3]: 78%
- Activity [4]: 75%
- Activity [5]: 94%
- Activity [6]: 83%
- Activity [7]: 98%
- IC50 [8]: 1.2 nM
- Activity [9]: 95%
- Activity [10]: 89%
- Activity [11]: 102%
- Activity [12]: 85%
- Activity [13]: 96%
- Activity [14]: 86%
- Activity [15]: 27%
- Activity [16]: 0.9%
- Activity [17]: 21%
SMILES: COc1ccccc1-n1c(-c2cc(O)ccc2C)cn2c3c(=O)[nH]c(=O)n(C)c3nc12

- Activity [18]: 12%
- Activity [19]: 102%
- Activity [20]: 99%
- Activity [21]: 83%
- Activity [22]: 93%
- Activity [23]: 95%
- Activity [24]: 98%
- Activity [25]: 124%
- Activity [26]: 87%
- Activity [27]: 111%
- Activity [28]: 92%
- Activity [29]: 100%
SMILES: COc1ccccc1-n1c(-c2ccccc2C)cn2c3c(=O)[nH]c(=O)n(C)c3nc12
